Only some compounds are listed: those with a hit (about 1.7% of all), similar ones and a draw of the others.
Ecoli rRNA inh = inhibits bacterial ribosomal RNA function over humanized ribosomes | E. coli WT GFP vs humanized-ribosome RFP mutants, fluorescence, 24 h; hits give low values; DMSO median 0, no signal -100 | GFP signal change (wild-type ribosome), % (test concentration not listed) | AID 720706 | hit rate 1.6% among 350,000;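 active = significant combined selectivity score with lowered wild-type GFP, culture density cut under 30%, mutant RFP and density less affected; inactive = any of these conditions unmet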
Cneo AK release = causes C. neoformans cell lysis; AID 651654; hit rate 0.2% among 360,000; lysis activity, % at 15 µM; adenylate kinase release luminescence, 4 h; normalised: neutral wells 0, clomiphene wells 100;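 active = mean lysis activity across replicates of at least 80%, whatever share of replicates individually reach that level; inactive = mean lysis activity below 80%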
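Material – log-phase Cryptococcus neoformans yeast cells · Input – 5 × 10^6 yeast cells/mL · Medium – fresh YPD growth medium · Doses – single compound concentration per well · Timing – static 4 h at 37 °C with compound, 1 h detection · Detection – adenylate kinase release luminescence · Read-out – signal increase indicating cell lysis · Control set – Clomiphene as positive lysis control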
CFTR F508del cor = correctors of CFTR F508del function in bronchial epithelial cells; CFBE cells, YFP halide quenching; stimulated with forskolin plus potentiator P3; % fluorescence drop versus neutral controls; activity (quench increase), % at 7.58 µM; hit rate 0.36% among 350,000; AID 720511;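 active = mean added fluorescence quench of at least 8% versus neutral control, with both replicates also reaching 8%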;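 also: cells transiently co-express mutant CFTR-F508del with the halide-sensitive YFP; corrector assay measuring rescue of mutant channel to the surface after 24 h compound exposure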
CaV13 FRET inh = Disruptors of the CACNA1D IQ motif to Ca2+-dependent inactivation inhibitor domain association, primary screening, Förster resonance energy transfer in intact living …. HEK cells, CFP/YFP FRET ICDI-IQ, plate reader, 10 min; percent FRET-ratio fall versus neutral wells. inhibition, % at 12.3 µM. hit rate 0.098% among 340,000. AID 743397;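 active = mean replicate inhibition of at least 30% and at least 1% of replicates passing that level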
Of the large screens only hits and unclear results are named; the others gave an inactive call.

Cc1noc(C)c1NC(=O)N(C)C[C@H]1Oc2c(NS(=O)(=O)c3ccc(Cl)cc3)cccc2C(=O)N([C@@H](C)CO)C[C@H]1C	none (no result: CaV13 FRET inh)
c1ccc(CCNc2nc(-c3ccccn3)nc3ccccc23)cc1	CFTR F508del cor 12.7
COCCNC(=O)C[C@@H]1C[C@H]2c3cc(NC(=O)C4CCOCC4)ccc3O[C@H]2[C@H](CO)O1	Cneo AK release 109.1 (no result: CaV13 FRET inh)
O=C(O)COc1ccc(/C=C/c2nc(-c3ccccc3O)n[nH]2)cc1	Ecoli rRNA inh -17
Cn1nccc1C(=O)Nc1ccn(C23CC4CC(CC(C4)C2)C3)n1	none (no result: Ecoli rRNA inh, Cneo AK release, CFTR F508del cor)
CC(C)C[C@@H]1COc2cc(NC3CC3)ccc2S(=O)(=O)N1	none (no result: Cneo AK release)
COc1ccc(C(=O)NC(=S)Nc2ccc(CN3CCCCC3)cc2)cc1Cl	Ecoli rRNA inh -20.3 (no result: Cneo AK release)
CCOc1cc2c(cc1OCC)CN(C(=O)c1cccc(S(=O)(=O)N3CCCC3)c1)CC2	Ecoli rRNA inh -19
O=C(Nc1ccc(Oc2cccc(C(F)(F)F)c2)nc1)c1cccs1	Ecoli rRNA inh -43.5
Cc1ccc(CN2CC(=O)N3[C@@H](CO)[C@@H](c4ccc(Br)cc4)[C@@H]3C2)cc1	none (no result: Cneo AK release, CaV13 FRET inh)
O=C(Nc1cccc(Cl)c1)Nc1nc(-c2ccccc2)cs1	none (no result: Cneo AK release)
CCCOCCOC(=O)c1[nH]c2c(c1C)C(=O)CC(c1cc(OC)ccc1OC)C2 (stereo not drawn)	CFTR F508del cor 9.6
Cc1ccc(N/C=C/C(=O)c2cccs2)cc1C	Ecoli rRNA inh -20
Cn1nc(-c2ccc(Cl)cc2)cc1NC(=O)Nc1ccccc1	Ecoli rRNA inh -44
O=C(C[C@@H]1C[C@H]2c3cc(NC(=O)CC4CC4)ccc3O[C@H]2[C@H](CO)O1)NCc1cccc(F)c1	CFTR F508del cor 9.0 (no result: CaV13 FRET inh)
CCOC(=O)c1ccc(N2CCOCC2)c(NC(=O)c2c(-c3ccccc3)noc2C)c1	CFTR F508del cor 16
Cc1ccc(NC(=S)N(C)N)cc1Cl	Ecoli rRNA inh -25
C=CCN1c2ccccc2[C@]23C[C@@H](C(=O)OC)N(C(=O)c4ccc(Br)cc4)C2=NC(C(=O)OC)=C(C(=O)OC)[C@H]13	none
CCCCC1CCC(C(=O)Nc2ccccc2N2CCOCC2)CC1 (stereo not drawn)	none
Cc1ccsc1C(=O)C1CCCN(Cc2cn(C)nc2-c2ccccc2)C1 (stereo not drawn)	none (no result: Cneo AK release)
O=CN/N=C/c1c(O)ccc2ccccc12	Ecoli rRNA inh -20 (no result: Cneo AK release)
CC(C)Cc1nnc(NC(=O)c2ccc(N3CCCC3=O)cc2)s1	none
Cc1cccc(Nc2c(F)c(F)c(F)c(F)c2C(=O)O)c1	Ecoli rRNA inh -30 (no result: Cneo AK release)
O=C(Nc1ccc(C(=O)Oc2ccccc2)c(O)c1)c1ccccc1	none (no result: Cneo AK release, CFTR F508del cor)
C[C@@H]1CCCCO[C@@H](CN(C)S(=O)(=O)c2ccc(Cl)cc2)[C@H](C)CN([C@@H](C)CO)C(=O)c2cc(NC(=O)Nc3ccccc3)ccc2O1	none (no result: CaV13 FRET inh)
COc1ccc2c(c1)CCc1c(C(=O)N(C)c3ccccc3)noc1-2	Ecoli rRNA inh -43
Brc1ccc(-n2cnc(-c3ccccc3)c2)cc1	Ecoli rRNA inh -15
O=C(C[C@@H]1C[C@H]2c3cc(NC(=O)C4CCOCC4)ccc3O[C@H]2[C@H](CO)O1)NCC1CC1	none (no result: CaV13 FRET inh)
CCS(=O)(=O)N1CCC2(CC1)CN(C(=O)Nc1cccc(F)c1)[C@H](CO)c1c2c2ccc(OC)cc2n1C	none (no result: Cneo AK release, CaV13 FRET inh)
CC(C)C(=O)N1CCN(c2cc(N3CCN(C)CC3)c(F)cc2[N+](=O)[O-])CC1	none (no result: Cneo AK release)
CC(C)NC(=O)N(C)C[C@@H]1Oc2ccc(NC(=O)Nc3ccccc3)cc2C(=O)N([C@@H](C)CO)C[C@H]1C	none (no result: CaV13 FRET inh)
FC(F)(F)c1ccnc(Sc2n[nH]c(C(F)(F)F)n2)c1	Ecoli rRNA inh -25 (no result: Cneo AK release)
CCC(C(=O)NCCc1ccc(C)cc1)n1nc(C)c2c(C)n(-c3ccccc3)nc2c1=O (stereo not drawn)	Ecoli rRNA inh -21
C[C@@H]1CN([C@@H](C)CO)C(=O)c2cccc(NC(=O)NC3CCCCC3)c2O[C@@H]1CN(C)C(=O)Nc1ccccc1	none (no result: CaV13 FRET inh)
CCNC(=O)C[C@H]1CC[C@H](NC(=O)NC2CCCCC2)[C@H](CO)O1	none (no result: CaV13 FRET inh)
CN1c2ccc(Br)cc2[C@@H]2[C@@H](CCN2C(=O)C2CCCC2)[C@@H]1CO	none (no result: Cneo AK release, CaV13 FRET inh)
C[C@H](CO)N1C[C@H](C)[C@@H](CN(C)Cc2ccc3c(c2)OCO3)Oc2cc(C#CCN(C)C)ccc2S1(=O)=O	none (no result: CaV13 FRET inh)
CO[C@H]1CC[C@@H]2CCOc3c(C#N)cccc3C(=O)N(C)C[C@@H](OC)[C@@H](C)C(=O)N(C)C[C@H]1O2	none (no result: CFTR F508del cor, CaV13 FRET inh)
C[C@@H]1CN([C@@H](C)CO)C(=O)c2cc(NC(=O)Nc3ccc4c(c3)OCO4)ccc2O[C@@H]1CN(C)C(=O)Nc1ccccc1	none (no result: CaV13 FRET inh)
COc1cccc(C#Cc2ccc3c(c2)O[C@@H](CN(C)C(=O)c2ccccn2)[C@H](C)CN([C@@H](C)CO)S3(=O)=O)c1	CFTR F508del cor 9.8 (no result: CaV13 FRET inh)
CC(=O)c1sc(N/N=C\c2ccc(N(C)C)cc2)nc1C	CaV13 FRET inh active
N#Cc1c(-c2ccccc2)nc(SCC(=O)Nc2ccccc2)[nH]c1=O	none (no result: Ecoli rRNA inh, CFTR F508del cor)
Oc1ccc(N2CCN(c3ccnc4cc(Cl)ccc34)CC2)cc1	Ecoli rRNA inh -37.5
Nc1nonc1-n1nnc(C(=O)N/N=C/c2ccc(O)cc2)c1COc1ccc(F)cc1	Ecoli rRNA inh -24.2
C[C@@H]1CCCCO[C@H](CN(C)S(=O)(=O)c2ccc(F)cc2)[C@H](C)CN([C@H](C)CO)C(=O)c2cc(NS(C)(=O)=O)ccc2O1	none (no result: Cneo AK release, CFTR F508del cor, CaV13 FRET inh)
Cc1ccc2nc(-c3ccc(NC(=O)COCC(=O)O)cc3)sc2c1	Ecoli rRNA inh -35
COc1ccc2c3c(n(C)c2c1)[C@@H](CO)N(C(=O)c1ccccn1)CC31CN(C(C)=O)C1	none (no result: Cneo AK release, CaV13 FRET inh)
O=C(c1cccc(F)c1)N1CC(=O)N2[C@H](CO)[C@@H](c3ccc(-c4cccnc4)cc3)[C@H]2C1	none (no result: Cneo AK release, CaV13 FRET inh)
O=C(O)c1cccc(N2C(=O)c3ccc(Oc4ccc(Cl)cc4)cc3C2=O)c1	Ecoli rRNA inh -36 (no result: Cneo AK release)
COc1ccccc1C(=O)OCc1c(-c2ccccc2)ncc2ccccc12	Ecoli rRNA inh -25
O=C(NCCCN1CCCC1)Nc1ccc(F)cc1	none
Cc1cccc(NC(=O)CN2CCN(C(=O)CN3C(=O)NC4(CC(C)CC(C)(C)C4)C3=O)CC2)c1C (stereo not drawn)	CFTR F508del cor 8.8
COC(=O)c1cc(=O)n(Cc2ccc3c(c2)OCO3)c(=Nc2ccc(F)c(Cl)c2)s1	CaV13 FRET inh 38
O=C1C(Sc2ccccc2)=C[C@@]2(O)CC[C@@H](O)[C@]1(Sc1ccccc1)[C@H]2O	Ecoli rRNA inh -23.2 (no result: Cneo AK release)
N#Cc1c(-c2ccccc2)nc(SCC(=O)N(c2ccccc2)c2ccccc2)[nH]c1=O	Ecoli rRNA inh -49 (no result: CFTR F508del cor)
CN(C)CCC(=O)C(Cc1ccccc1)c1ccccc1 (stereo not drawn)	none
